Experimental data collected from several papers.
Protocols differ between the studies behind these lines.
Target: Dual specificity protein kinase CLK4 (CLK4, Homo sapiens, UniProt Q9HAZ1)

Compound	observed	mode	technique	concentration	measurement	result
CC(C)(C)c1cc(C=C(C#N)C#N)cc(Br)c1O	enzyme activity	inhibitor		0.5 µM	remaining activity	88.6%
Nc1ncc(-c2nc(N3CCOCC3)nc(N3CCOCC3)n2)c(C(F)F)n1	binding		competition with immobilised ligand	10 µM	remaining binding	30%
Cc1nn(C)cc1-c1nc2c(N3CCN(Cc4ccc(Cl)cc4)CC3)c(Cl)cnc2[nH]1	binding		competition with immobilised ligand	1 µM	remaining binding	100%
C#Cc1n[nH]c2c(-c3cn([C@@H](C)c4ccccn4)c(=O)[nH]c3=O)cc(F)cc12	enzyme activity	inhibitor		0.1 µM	inhibition	8.9%
O=c1[nH]c2ccccc2n1C1CCN(Cc2ccc(-c3[nH]c4cc5ncnc5cc4nc3-c3ccccc3)cc2)CC1	cell-free assay			0.5 µM	remaining signal	92.8%
Cn1cncc1[C@@](O)(COc1ccc(C#N)cc1-c1ccc(OC(F)(F)F)cc1)c1ccc(C#N)cc1	cell-free assay		competition with immobilised ligand	1 µM	remaining binding	96%
C#Cc1n[nH]c2c(-c3cn([C@@H](C)c4ccccc4)c(=O)[nH]c3=O)cc(F)cc12	enzyme activity	inhibitor		0.1 µM	inhibition	-0.9%
COc1cc(Nc2ncc(F)c(Nc3ccc4c(n3)NC(=O)C(C)(C)O4)n2)cc(OC)c1OC	binding		competition with immobilised ligand	10 µM	inhibition	85%
COc1ncccc1-c1cnn2ccc(N3CCN(C(=O)OC(C)C)CC3)nc12	binding		competition with immobilised ligand	1 µM	remaining binding	98%
